Assays:
[1] = Permeability from apical to basolateral side across human Caco2 cells after 2 hrs by LC-MS analysis; type: ADME, cell-based; conditions: Caco-2, read-out: permeability
[2] = target: T1, Protein deacetylase HDAC6 (Homo sapiens, UniProt Q9UBN7); test: Inhibition of HDAC6 (unknown origin)
T1 sequence (Q9UBN7 whole entry): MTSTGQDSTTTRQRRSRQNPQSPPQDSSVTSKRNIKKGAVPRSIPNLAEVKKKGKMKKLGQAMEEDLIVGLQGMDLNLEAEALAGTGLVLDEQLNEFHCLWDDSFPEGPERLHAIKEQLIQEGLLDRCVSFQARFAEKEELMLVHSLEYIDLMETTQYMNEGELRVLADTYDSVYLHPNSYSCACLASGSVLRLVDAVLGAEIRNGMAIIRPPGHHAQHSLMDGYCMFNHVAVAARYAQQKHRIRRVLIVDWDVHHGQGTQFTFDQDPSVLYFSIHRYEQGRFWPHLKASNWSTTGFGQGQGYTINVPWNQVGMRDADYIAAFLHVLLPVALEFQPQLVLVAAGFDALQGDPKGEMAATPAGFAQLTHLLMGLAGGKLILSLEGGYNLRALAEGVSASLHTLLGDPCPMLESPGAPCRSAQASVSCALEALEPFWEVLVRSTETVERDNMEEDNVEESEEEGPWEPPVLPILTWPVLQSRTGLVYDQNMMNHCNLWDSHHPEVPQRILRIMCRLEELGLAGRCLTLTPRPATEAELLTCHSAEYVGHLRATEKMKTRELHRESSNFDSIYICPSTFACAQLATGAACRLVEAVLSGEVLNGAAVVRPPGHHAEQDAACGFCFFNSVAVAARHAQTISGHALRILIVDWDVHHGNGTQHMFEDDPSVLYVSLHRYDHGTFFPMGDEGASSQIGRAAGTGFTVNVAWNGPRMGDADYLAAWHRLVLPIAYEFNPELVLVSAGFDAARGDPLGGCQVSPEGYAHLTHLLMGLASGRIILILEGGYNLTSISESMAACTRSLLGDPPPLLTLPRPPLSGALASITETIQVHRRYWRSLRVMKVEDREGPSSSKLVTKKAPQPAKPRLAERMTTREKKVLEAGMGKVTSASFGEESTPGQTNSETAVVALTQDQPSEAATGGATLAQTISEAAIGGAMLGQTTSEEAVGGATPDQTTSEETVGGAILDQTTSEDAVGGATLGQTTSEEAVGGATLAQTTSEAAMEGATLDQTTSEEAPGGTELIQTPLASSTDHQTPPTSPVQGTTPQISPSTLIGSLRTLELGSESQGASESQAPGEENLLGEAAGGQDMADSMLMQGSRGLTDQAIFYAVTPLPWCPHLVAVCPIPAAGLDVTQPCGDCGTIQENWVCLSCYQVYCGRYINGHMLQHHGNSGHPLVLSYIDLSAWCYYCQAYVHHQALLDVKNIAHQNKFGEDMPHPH

Histone deacetylase 2 = Histone deacetylase 2 (Homo sapiens, UniProt Q92769); test: Inhibition of HDAC2 (unknown origin)
Histone deacetylase 3 = Histone deacetylase 3 (Homo sapiens, UniProt O15379); test: Inhibition of HDAC3 (unknown origin)
[3] = target: Voltage-gated inwardly rectifying potassium channel KCNH2 (Homo sapiens, UniProt Q12809); test: Displacement of [3H]astemizole from human ERG channel transfected in HEK293 cells after 60 mins by liquid scintillation counting analysis; type: cell-based
[4] = Metabolic stability in human liver microsomes after 30 mins by LC-MS/MS analysis; type: ADME, Microsome; conditions: read-out: Stability
Method in brief: (§1)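 Compounds were incubated with mouse or human liver microsomal preparation for 30 min at 37 °C. The reaction was stopped with CH3CN. Unmetabolized compound was quantified by LC-MS/MS in MRM mode and reported as percent remaining. Replicates n ≥ 2, mean values given.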

[5] = Metabolic stability in mouse liver microsomes after 30 mins by LC-MS/MS analysis; type: ADME, Microsome; conditions: read-out: Stability; method in brief: as §1
Mus musculus = test: Cmax in CD1 mouse at 15 mg/kg, po; conditions: mouse, in vivo
[6] = Oral bioavailability in CD1 mouse at 15 mg/kg; conditions: in vivo

Chain of Histone deacetylase 3 (O15379 whole entry): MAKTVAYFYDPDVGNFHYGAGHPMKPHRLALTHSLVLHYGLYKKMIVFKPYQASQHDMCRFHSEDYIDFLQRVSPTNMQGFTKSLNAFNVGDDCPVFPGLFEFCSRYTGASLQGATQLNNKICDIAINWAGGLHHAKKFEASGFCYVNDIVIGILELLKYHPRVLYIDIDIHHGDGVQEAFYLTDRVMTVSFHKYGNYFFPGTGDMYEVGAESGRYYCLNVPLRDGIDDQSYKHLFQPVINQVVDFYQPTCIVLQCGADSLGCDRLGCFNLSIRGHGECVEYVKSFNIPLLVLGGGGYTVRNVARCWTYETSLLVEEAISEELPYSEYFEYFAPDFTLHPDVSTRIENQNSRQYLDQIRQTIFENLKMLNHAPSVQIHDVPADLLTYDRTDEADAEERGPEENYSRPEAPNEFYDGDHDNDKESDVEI
Chain of Histone deacetylase 2 (Q92769 whole entry): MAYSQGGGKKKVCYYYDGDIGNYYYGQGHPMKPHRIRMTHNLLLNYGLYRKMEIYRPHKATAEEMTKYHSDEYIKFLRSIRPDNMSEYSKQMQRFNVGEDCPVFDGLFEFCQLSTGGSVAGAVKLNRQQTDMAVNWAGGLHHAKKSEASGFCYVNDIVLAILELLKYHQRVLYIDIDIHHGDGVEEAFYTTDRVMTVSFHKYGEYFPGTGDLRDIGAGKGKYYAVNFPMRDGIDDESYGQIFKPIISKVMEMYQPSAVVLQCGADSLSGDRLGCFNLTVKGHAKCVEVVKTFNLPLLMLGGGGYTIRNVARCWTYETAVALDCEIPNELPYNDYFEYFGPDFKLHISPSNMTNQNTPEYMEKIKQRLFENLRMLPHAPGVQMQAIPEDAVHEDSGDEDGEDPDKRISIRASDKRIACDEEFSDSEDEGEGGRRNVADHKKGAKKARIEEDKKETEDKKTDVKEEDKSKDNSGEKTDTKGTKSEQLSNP
Chain of Voltage-gated inwardly rectifying potassium channel KCNH2 (Q12809 whole entry): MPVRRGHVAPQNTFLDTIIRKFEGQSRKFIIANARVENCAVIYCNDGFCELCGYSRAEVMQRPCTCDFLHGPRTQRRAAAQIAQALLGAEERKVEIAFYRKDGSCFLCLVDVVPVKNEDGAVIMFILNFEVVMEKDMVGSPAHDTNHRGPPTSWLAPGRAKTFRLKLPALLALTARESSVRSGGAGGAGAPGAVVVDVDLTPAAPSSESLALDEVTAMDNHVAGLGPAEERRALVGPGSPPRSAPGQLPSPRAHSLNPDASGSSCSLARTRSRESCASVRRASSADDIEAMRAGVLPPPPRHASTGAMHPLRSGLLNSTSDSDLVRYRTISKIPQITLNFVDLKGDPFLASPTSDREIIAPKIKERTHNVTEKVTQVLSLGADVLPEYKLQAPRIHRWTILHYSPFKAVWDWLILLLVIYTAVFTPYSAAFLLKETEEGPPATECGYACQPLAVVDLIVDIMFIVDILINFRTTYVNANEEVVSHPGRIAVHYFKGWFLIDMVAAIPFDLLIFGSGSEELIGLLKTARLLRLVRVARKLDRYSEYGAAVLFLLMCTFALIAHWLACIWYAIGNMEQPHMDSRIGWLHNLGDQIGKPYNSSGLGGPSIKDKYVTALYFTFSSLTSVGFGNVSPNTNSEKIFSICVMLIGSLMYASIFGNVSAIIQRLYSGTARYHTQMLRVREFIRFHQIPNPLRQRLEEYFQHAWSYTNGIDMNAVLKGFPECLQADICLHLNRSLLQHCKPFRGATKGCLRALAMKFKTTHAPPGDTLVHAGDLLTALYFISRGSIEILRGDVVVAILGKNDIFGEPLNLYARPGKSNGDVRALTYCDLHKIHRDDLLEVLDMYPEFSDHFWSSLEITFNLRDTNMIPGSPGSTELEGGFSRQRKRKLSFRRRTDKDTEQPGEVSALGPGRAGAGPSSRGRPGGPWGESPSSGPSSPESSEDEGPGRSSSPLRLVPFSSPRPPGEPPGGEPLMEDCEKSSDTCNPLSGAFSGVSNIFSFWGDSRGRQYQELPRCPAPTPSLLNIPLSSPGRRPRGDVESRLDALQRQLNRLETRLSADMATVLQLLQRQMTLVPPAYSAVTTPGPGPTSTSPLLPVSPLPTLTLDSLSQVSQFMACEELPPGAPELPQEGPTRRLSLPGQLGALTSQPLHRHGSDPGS

O=C(/C=C/c1ccc2c(c1)C(=O)CC1(CCN(Cc3ccccc3)CC1)O2)NO
Papp A→B at 2 h [1]: 5.6 ×10⁻⁶ cm/s | IC50 [2]: 0.103 µM | IC50 (Histone deacetylase 2): 0.27 µM | IC50 (Histone deacetylase 3): 0.065 µM | IC50 [3]: 3.81 µM | remaining at 0.5 h [4]: 55% | remaining at 0.5 h [5]: 32% | Cmax (Mus musculus): 823 nM | bioavailability [6]: 31.5%

Source: ChEMBL document CHEMBL2390828, “Synthesis and biological characterization of spiro[2H-(1,3)-benzoxazine-2,4'-piperidine] based histone deacetylase inhibitors” (Eur J Med Chem, 2013)
